The subject of data set [1] is CCRF-CEM. Briefly: Cytostatic activity against human CEM cells assessed as growth inhibition after 3 days by particle counting analysis. Type of data set: functional, cell-based. Conditions: 72 h; call rule not given here. The procedure, abridged:
(§1)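 Tumor cells seeded and exposed to a range of compound concentrations. Cell number counted with a particle counter after 2 days (L1210, L1210/TK) or 3 days (CEM, CEM/TK, HeLa, HeLa TK, Caco-2, Colo-320).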

Data set [2] has as its system HeLa. Briefly: Cytostatic activity against human HeLa cells assessed as growth inhibition after 3 days by particle counting analysis. Type of data set: functional, cell-based. Conditions: 72 h. The method in brief:
as §1

Data set [3] concerns CCRF-CEM. The data set is described as follows: Cytostatic activity against thymidine kinase-deficient human CEM cells assessed as growth inhibition after 3 days by particle counting analysis. Type of data set: functional, cell-based. Conditions: 72 h. The procedure, abridged:
as §1

For the next data set, the system named is Caco-2. Briefly: Cytostatic activity against human Caco2 cells assessed as growth inhibition after 3 days by particle counting analysis. Type of data set: functional, cell-based. The note with it: Caco-2, 72 h. The procedure, abridged:
as §1

Data set [4] deals with L1210. Briefly: Cytostatic activity against thymidine kinase-deficient mouse L1210 cells assessed as growth inhibition after 2 days by particle counting analysis. The format is functional, cell-based. Conditions: L1210, 48 h. The procedure, abridged:
as §1

Data set [5] deals with Human immunodeficiency virus 2. The data set is described as follows: Antiviral activity against HIV2 ROD infected in human CEM cells assessed as virus-induced giant cell formation after 4 days by microscopic analysis. Type of data set: functional, organism-based. Conditions: Human immunodeficiency virus 2, ISOLATE ROD, CCRF-CEM, 96 h. The procedure, abridged: (§2)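 CEM cells (∼3 × 10^5 cells/cm3) infected with 100 CCID50/mL of HIV-1(IIIB) or HIV-2(ROD), seeded into wells with compound dilutions. Giant cell formation examined microscopically after 4 days at 37 °C.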

Data set [6] relates to Human immunodeficiency virus 1. Briefly: Antiviral activity against HIV1 3B infected in human CEM cells assessed as virus-induced giant cell formation after 4 days by microscopic analysis. Type of data set: functional, organism-based. Conditions: Human immunodeficiency virus 1, 3B, CCRF-CEM, 96 h. The procedure, abridged:
as §2

Data set [7] has as its system HeLa. The data set is described as follows: Cytostatic activity against thymidine kinase-deficient human HeLa cells assessed as growth inhibition after 3 days by particle counting analysis. Type of data set: functional, cell-based. Conditions: 72 h. The procedure, abridged: as §1
The test system of the next data set is COLO 320. The data set is described as follows: Cytostatic activity against human COLO320 cells assessed as growth inhibition after 3 days by particle counting analysis. The format is functional, cell-based. The note with it: COLO 320, 72 h. The method in brief: as §1
The subject of data set [8] is L1210. The data set is described as follows: Cytostatic activity against mouse L1210 cells assessed as growth inhibition after 2 days by particle counting analysis. The note with it: L1210, 48 h. The format is functional, cell-based. The method in brief: as §1
Data set [9] deals with Human alphaherpesvirus 1. The data set is described as follows: Antiviral activity against Herpes simplex virus 1 KOS infected in HEL cells assessed as inhibition of virus-induced cytopathicity. The format is functional, organism-based. Conditions: Human alphaherpesvirus 1, KOS.
Data set [10] can be described thus: Prodrug conversion assessed as carboxypeptidase Y (unknown origin)-mediated (S)-2-((((2R,3S,4R,5R)-5-(5-amino-4-carbamoyl-1H-imidazol-1-yl)-3,4-dihydroxytetrahydrofuran-2-yl)methoxy)oxidophosphorylamino)propanoate formation at 4.8 mg measured after 24 hrs by 31P-NMR analysis. Type of data set: ADME. Conditions: human. The procedure, abridged:
(§3)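 Prodrug incubated with carboxypeptidase Y in d6-acetone/Trizma buffer (pH 7.6); conversion followed over time by 31P NMR.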

For data set [11], the system named is Human alphaherpesvirus 1. The data set is described as follows: Antiviral activity against acyclovir-resistant thymidine kinase-deficient Herpes simplex virus 1 KOS infected in HEL cells assessed as inhibition of virus-induced cytopathicity. Type of data set: functional, organism-based. The note with it: Human alphaherpesvirus 1, KOS.
For a further data set, the system named is Human alphaherpesvirus 2. The data set is described as follows: Antiviral activity against Herpes simplex virus 2 G infected in HEL cells assessed as inhibition of virus-induced cytopathicity. Type of data set: functional, organism-based. The note with it: Human alphaherpesvirus 2, strain G.
Another data set deals with Felid alphaherpesvirus 1. The data set is described as follows: Antiviral activity against Feline herpesvirus infected in cat CRFK cells assessed as inhibition of virus-induced cytopathicity. The format is functional, organism-based. The note with it: Felid alphaherpesvirus 1, CRFK.
A short description of data set [12]: Cytotoxicity against HEL cells. Type of data set: cell-based. The note with it: human.
A short description of data set [13]: Prodrug conversion assessed as carboxypeptidase Y (unknown origin)-mediated metabolite formation lacking one ester moiety at 5 mg measured every 5 mins for 24 hrs by 31P-NMR analysis. The format is ADME. Conditions: human. The procedure, abridged: as §3
The subject of data set [14] is Human immunodeficiency virus 1. Briefly: Antiviral activity against HIV1 infected in human MT4 cells assessed as p24 production after 3 days. Conditions: Human immunodeficiency virus 1, MT4, 72 h.
Data set [15] can be described thus: Chemical stability in d6 acetone/trizma buffer at 5 mg in absence of carboxypeptidase Y. Type of data set: physicochemical. The method in brief: (§4)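 Prodrug kept in d6-acetone plus Trizma buffer (pH 7.6) without carboxypeptidase Y; integrity followed by 31P NMR.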
The test system of a further data set is Hepatitis C virus. The data set is described as follows: Antiviral activity against Hepatitis C virus genotype 1b infected in human HuH7 cells assessed as inhibition of viral replication. Type of data set: functional, organism-based, Hepacivirus hominis. The note with it: Huh-7, read-out: EC50.
The subject of the next data set is MT4. Briefly: Cytotoxicity against human MT4 cells assessed as cell viability by propidium iodide staining-based cell counting analysis. The method in brief: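 MT-4 cultures, untreated or treated, were counted on an automated cell counter. Total and dead cells were enumerated by propidium iodide-based assay.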
Data set [16] can be described thus: Prodrug conversion assessed as carboxypeptidase Y (unknown origin)-mediated (8S)-1-(2-amino-6-oxo-1,6-dihydro-9H-purin-9-yl)-8-methyl-6-oxido-2,5-dioxa-7-aza-6-phosphanonan-9-oate 6-oxide formation at 5 mg measured after 7.5 hrs by 31P-NMR analysis. Type of data set: ADME. Conditions: human. The method in brief:
as §3

Data set [17] is described as follows: Chemical stability in d6 acetone/trizma buffer at 4.8 mg in absence of carboxypeptidase Y. Type of data set: physicochemical. The procedure, abridged:
as §4

The test system of data set [18] is CCRF-CEM. The data set is described as follows: Cytotoxicity against human CEM cells. Type of data set: cell-based.

Turning to `Cc1cn([C@H]2C=C[C@@H](COP(=O)(N[C@@H](C)C(=O)OCc3ccccc3)N[C@@H](C)C(=O)OCc3ccccc3)O2)c(=O)[nH]c1=O`, the IC50 was 92 µM in the data set on CCRF-CEM [1]; 116 µM in the data set with HeLa [2]; 46 µM in the data set on CCRF-CEM [3]; 241 µM in the data set on Caco-2; 7.4 µM with L1210 [4]; 29 µM in the data set with HeLa [7]. Further, the IC50 with COLO 320 is 133 µM; in the data set with L1210 [8], 8.9 µM. The EC50 in data set [5] worked out at 0.096 µM; in data set [6] it was 0.14 µM.

Regarding `Cc1cn([C@H]2C=C[C@@H](COP(=O)(N[C@@H](C)C(=O)OCC(C)(C)C)N[C@@H](C)C(=O)OCC(C)(C)C)O2)c(=O)[nH]c1=O`, the IC50 in the data set with CCRF-CEM [1] is 96 µM; in the data set on HeLa [2], 110 µM; in the data set on CCRF-CEM [3] it was 37 µM; in the data set on Caco-2 it was 174 µM; in the data set on L1210 [4], 23 µM; in the data set on HeLa [7], 53 µM. For the same compound, the concentration for half-maximal inhibition (IC50) is 30 µM in the data set on COLO 320 and 47 µM in the data set on L1210 [8]. Moreover, the EC50 in data set [5] worked out at 0.14 µM; in [6] it was 0.09 µM.

Take `C[C@H](NP(=O)(N[C@@H](C)C(=O)OCC(C)(C)C)OC[C@H]1O[C@@H](n2cnc(C(N)=O)c2N)[C@H](O)[C@@H]1O)C(=O)OCC(C)(C)C`: the IC50 with CCRF-CEM [1], in the data set with HeLa [2], in the data set on HeLa [7] and in the data set with L1210 [8] was greater than 250 µM each time. Besides, the EC50 in the data set on Human alphaherpesvirus 1 [9], in the data set on Human alphaherpesvirus 1 [11], in the data set with Human alphaherpesvirus 2 and in the data set with Felid alphaherpesvirus 1 was greater than 100 µM each time. Besides, the Drug metabolism entry in [10] is recorded as “Not Active”. The compound further showed an MCC in data set [12] greater than 100 µM.

`C[C@H](NP(=O)(N[C@@H](C)C(=O)OCc1ccccc1)OCCOCn1cnc2c(=O)[nH]c(N)nc21)C(=O)OCc1ccccc1`: the Drug metabolism entry in data set [13] and in data set [16] was “Active” throughout. The concentration giving a half-maximal response (EC50) was 2.01 µM in [14]; 18 µM in the data set on Human alphaherpesvirus 1 [9]; greater than 100 µM in the data set with Hepatitis C virus; 25 µM with Human alphaherpesvirus 1 [11]; 16 µM with Human alphaherpesvirus 2; greater than 100 µM in the data set with Felid alphaherpesvirus 1. Moreover, the Stability entry in [15] and in data set [17] was “Stable” each time. The CC50 in the data set with MT4 worked out at 34.9 µM. This compound also registered an MCC in data set [12] greater than 100 µM.

`C[C@H](NP(=O)(N[C@@H](C)C(=O)OCC(C)(C)C)OCCOCn1cnc2c(=O)[nH]c(N)nc21)C(=O)OCC(C)(C)C`: the EC50 was 4.07 µM in data set [14]; 33 µM with Human alphaherpesvirus 1 [9]; greater than 100 µM in the data set with Hepatitis C virus; 20 µM in the data set on Human alphaherpesvirus 1 [11]; 40 µM in the data set with Human alphaherpesvirus 2; greater than 100 µM in the data set on Felid alphaherpesvirus 1. The CC50 with MT4 came out at 82.8 µM. The same compound returned an MCC in [12] greater than 100 µM.

In the case of `Nc1nc2c(ncn2COCCO)c(=O)[nH]1` [ACYCLOVIR], the EC50 is greater than 250 µM in data set [14], 0.23 µM in the data set with Human alphaherpesvirus 1 [9], 23 µM in the data set on Human alphaherpesvirus 1 [11] and greater than 100 µM in the data set on Felid alphaherpesvirus 1. Further, the CC50 in the data set on MT4 was greater than 250 µM. In [12], the MCC was greater than 100 µM.

As for `Nc1ccn([C@@H]2CS[C@H](CO)O2)c(=O)n1` [LAMIVUDINE], the IC50 in the data set with CCRF-CEM [1], in the data set with HeLa [2], in the data set with CCRF-CEM [3], with Caco-2, in the data set on L1210 [4] and in the data set on HeLa [7] was greater than 250 µM each time. Besides, the IC50 with COLO 320 and in the data set on L1210 [8] was greater than 250 µM in each case. Also, the EC50 in [5] came out at 0.18 µM; in data set [6], 0.099 µM. Further, in the data set on CCRF-CEM [18], the CC50 was greater than 250 µM.

These data come from ChEMBL document CHEMBL3085645, “Design, synthesis and biological evaluation of phosphorodiamidate prodrugs of antiviral and anticancer nucleosides” (Eur J Med Chem, 2013).
